As a reminder, the inhibition is the relative decrease from the control value, in per cent. Broadly, the solubility is how much of the substance goes into solution per volume. A higher solubility goes with a readily soluble substance.

Each structure is given as a SMILES string. Several values for one entry are separate records, joined by “and”; a condition that tells them apart may be missing. Identical values can stand only once.

Experimental findings from ChEMBL document CHEMBL3272173, “Synthesis and biological activity of peptide antagonists of luliberin (luteinizing hormone-releasing hormone)” (J Med Chem, 1979) are described below.

In data set [1] the target is T1, Gonadotropin-releasing hormone receptor (Rattus norvegicus) (UniProt P30969).
T1 sequence (whole entry): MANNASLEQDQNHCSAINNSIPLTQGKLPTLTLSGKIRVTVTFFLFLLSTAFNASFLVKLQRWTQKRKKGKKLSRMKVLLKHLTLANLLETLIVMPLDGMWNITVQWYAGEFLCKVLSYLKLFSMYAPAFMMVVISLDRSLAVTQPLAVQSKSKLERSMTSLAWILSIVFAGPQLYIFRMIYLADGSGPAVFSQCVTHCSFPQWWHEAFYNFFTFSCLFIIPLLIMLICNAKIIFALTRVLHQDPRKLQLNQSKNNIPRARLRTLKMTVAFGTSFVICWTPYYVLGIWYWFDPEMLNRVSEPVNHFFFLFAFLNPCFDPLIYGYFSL
The experiment in a line: In vitro antagonist activity at GNRHR in CD rat anterior pituitary gland assessed as inhibition of LH-RH-stimulated LH release at compound to LH-RH molar ratio of 40 after 4 hrs by radioimmunoassay. Conditions: concentration not given here. The essentials:
(§1)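 Anterior pituitaries from diestrus CD rats (200-250 g) were dissociated enzymatically (collagenase, hyaluronidase, then Viokase). Cells were cultured 4 days at 1.67 × 10^5 cells/mL in DME with 10% horse serum and 2.5% fetal calf serum, then washed serum-free. Duplicate cultures received LH-RH (2-5 × 10^-10 M) with a single analogue concentration in serum-free DME for 4 h at 37 °C. LH in the medium was measured by RIA and reported as % inhibition of LH-RH-stimulated release.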

Data set [2] addresses T1, Gonadotropin-releasing hormone receptor (Rattus norvegicus). The experiment in a line: In vitro antagonist activity at GNRHR in CD rat anterior pituitary gland assessed as ratio of molar concentration of compound to LH-RH for inhibition of LH-RH-stimulated LH release after 4 hrs by radioimmunoassay. In a few lines: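 Monolayers were cultured 4 days from dissociated anterior pituitary cells of diestrus CD rats. They were exposed in duplicate to LH-RH (2-5 × 10^-10 M) plus multiple analogue concentrations in serum-free DME for 4 h at 37 °C. LH in the medium was measured by radioimmunoassay. The ED50 molar ratio is the analogue:LH-RH molar ratio giving 50% inhibition of LH-RH-stimulated LH release.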

Data set [3] shares this target. The data set can be described thus: In vitro antagonist activity at GNRHR in CD rat anterior pituitary gland assessed as inhibition of LH-RH-stimulated LH release at compound to LH-RH molar ratio of 100 after 4 hrs by radioimmunoassay. Particulars: concentration not given here. The essentials: as §1
Data set [4] shares this target. The data set can be described thus: In vitro antagonist activity at GNRHR in CD rat anterior pituitary gland assessed as inhibition of LH-RH-stimulated LH release at compound to LH-RH molar ratio of 57 after 4 hrs by radioimmunoassay. Particulars: concentration not given here. In a few lines:
as §1

For data set [5], the system named is Rattus norvegicus. The data set can be described thus: Antiovulatory activity in sc dosed CD rat assessed as blockade of ovulation administered as six doses at 1200, 1230, 1300, 1350, 1400 and 1450 hrs during proestrus stage measured during estrus stage by dissecting microscopic analysis. It counts as functional. In a few lines: (§2)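 Cycling Charles River CD rats were given six subcutaneous injections of analogue in 0.1 mL propylene glycol on the afternoon of proestrus, and controls received vehicle alone. Rats were killed the next morning (estrus). Ovulating animals were scored and ova in the oviducts were counted under a dissecting microscope.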

In data set [6] the test system is Rattus norvegicus. The data set can be described thus: Antiovulatory activity in CD rat assessed as blockade of ovulation at 1 mg, sc administered as six doses at 1200, 1230, 1300, 1350, 1400 and 1450 hrs during proestrus stage measured during estrus stage by dissecting microscopic analysis. The data set is classed as functional. The essentials: as §2
In data set [7] the test system is Rattus norvegicus. The experiment in a line: Antiovulatory activity in CD rat assessed as blockade of ovulation at 10 mg, sc administered as six doses at 1200, 1230, 1300, 1350, 1400 and 1450 hrs during proestrus stage measured during estrus stage by dissecting microscopic analysis. The data set is classed as functional. In a few lines: as §2
Data set [8] concerns the target T1, Gonadotropin-releasing hormone receptor (Rattus norvegicus). The data set can be described thus: In vitro antagonist activity at GNRHR in CD rat anterior pituitary gland assessed as inhibition of LH-RH-stimulated LH release at compound to LH-RH molar ratio of 2000 after 4 hrs by radioimmunoassay. Particulars: concentration not given here. In a few lines: as §1

Data set [9] can be described thus: Solubility of the compound in 0.9% sodium chloride. It counts as physicochemical.
Data set [10] in a line: Solubility of the compound in water. It counts as physicochemical.
In data set [11] the test system is Rattus norvegicus. The data set can be described thus: Antiovulatory activity in CD rat assessed as blockade of ovulation at 0.1 mg, sc administered as six doses at 1200, 1230, 1300, 1350, 1400 and 1450 hrs during proestrus stage measured during estrus stage by dissecting microscopic analysis. It counts as functional. The essentials: as §2
Data set [12] has as its target T1, Gonadotropin-releasing hormone receptor (Rattus norvegicus). The data set can be described thus: In vitro antagonist activity at GNRHR in CD rat anterior pituitary gland assessed as inhibition of LH-RH-stimulated LH release at compound to LH-RH molar ratio of 1.7 after 4 hrs by radioimmunoassay. Conditions: concentration not given here. In a few lines:
as §1

Data set [13] has the same target. The experiment in a line: In vitro antagonist activity at GNRHR in CD rat anterior pituitary gland assessed as inhibition of LH-RH-stimulated LH release at compound to LH-RH molar ratio of 20 after 4 hrs by radioimmunoassay. Conditions: concentration not given here. The essentials: as §1
Data set [14] has the same target. The data set can be described thus: In vitro antagonist activity at GNRHR in CD rat anterior pituitary gland assessed as inhibition of LH-RH-stimulated LH release at compound to LH-RH molar ratio of 500 after 4 hrs by radioimmunoassay. Particulars: concentration not given here. The essentials: as §1
Data set [15] concerns Rattus norvegicus. The data set can be described thus: Antiovulatory activity in CD rat assessed as blockade of ovulation at 0.3 mg, sc administered as six doses at 1200, 1230, 1300, 1350, 1400 and 1450 hrs during proestrus stage measured during estrus stage by dissecting microscopic analysis. The data set is classed as functional. The essentials: as §2
The target of data set [16] is T1, Gonadotropin-releasing hormone receptor (Rattus norvegicus). The experiment in a line: In vitro antagonist activity at GNRHR in CD rat anterior pituitary gland assessed as inhibition of LH-RH-stimulated LH release at compound to LH-RH molar ratio of 28 after 4 hrs by radioimmunoassay. Particulars: concentration not given here. The essentials:
as §1

Data set [17] shares this target. The experiment in a line: In vitro antagonist activity at GNRHR in CD rat anterior pituitary gland assessed as inhibition of LH-RH-stimulated LH release at compound to LH-RH molar ratio of 5 after 4 hrs by radioimmunoassay. Particulars: concentration not given here. In a few lines:
as §1

On to `CCNC(=O)[C@@H]1CCCN1C(=O)[C@H](CCCNC(=N)N)NC(=O)[C@H](CC(C)C)NC(=O)[C@@H](Cc1ccccc1)NC(=O)[C@H](Cc1ccc(O)cc1)NC(=O)[C@H](CO)NC(=O)[C@H](Cc1c[nH]c2ccccc12)NC(=O)[C@H](CCC(N)=O)NC(=O)OCc1ccccc1`, for which the inhibition in data set [1] and in data set [3] was 70% throughout. The ED50 in data set [2] was 12.8 molar ratio and 7.7 molar ratio.

For `CCNC(=O)[C@@H]1CCCN1C(=O)[C@H](CCCNC(=N)N)NC(=O)[C@H](CC(C)C)NC(=O)[C@@H](Cc1ccccc1)NC(=O)[C@H](Cc1ccc(O)cc1)NC(=O)[C@H](CO)NC(=O)[C@H](Cc1c[nH]c2ccccc12)NC(=O)[C@H](COCc1ccccc1)NC(=O)OC(C)(C)C.Cl`, the inhibition in data set [4] came to 91%. Further, the ED50 in the data set with Rattus norvegicus [5] was over 10 mg; in data set [2], 19 molar ratio. In addition, in the data set on Rattus norvegicus [6], the “inhibition (INH)” value is 0%.

As for `CCNC(=O)[C@@H]1CCCN1C(=O)[C@H](CCCNC(=N)N)NC(=O)[C@H](CC(C)C)NC(=O)[C@@H](Cc1ccccc1)NC(=O)[C@H](Cc1ccc(O)cc1)NC(=O)[C@H](CO)NC(=O)[C@H](Cc1c[nH]c2ccccc12)NC(=O)[C@H](CCC(N)=O)NC(=O)OCc1ccccc1.Cl`, in the data set with Rattus norvegicus [7], the “inhibition (INH)” value is given as 0%. Moreover, the ED50 with Rattus norvegicus [5] is over 10 mg.

As to `CC(=O)O.CCNC(=O)[C@@H]1CCCN1C(=O)[C@H](CCCNC(=N)N)NC(=O)[C@H](CC(C)C)NC(=O)[C@@H](CC(N)=O)NC(=O)[C@H](Cc1ccc(O)cc1)NC(=O)[C@H](CO)NC(=O)[C@H](Cc1c[nH]c2ccccc12)NC(=O)[C@H](CCC(N)=O)NC(=O)OCc1ccccc1`, the ED50 was over 1 mg in the data set on Rattus norvegicus [5] and 300 molar ratio in [2]. In addition, in data set [8], the inhibition came to 100%. Further, the “inhibition (INH)” value in the data set on Rattus norvegicus [6] was 20%.

Regarding `CC(=O)O.CC(C)C[C@H](NC(=O)[C@@H](Cc1c[nH]c2ccccc12)NC(=O)[C@H](Cc1ccc(O)cc1)NC(=O)[C@H](CO)NC(=O)[C@H](Cc1c[nH]c2ccccc12)NC(=O)[C@H](COCc1ccccc1)NC(=O)OC(C)(C)C)C(=O)N[C@@H](CCCNC(=N)N)C(=O)N1CCC[C@H]1C(=O)NCC(N)=O`, the figures for the solubility in [9] and in data set [10] were 16 µg/mL and 3000 µg/mL, respectively. Moreover, the ED50 in the data set with Rattus norvegicus [5] is 0.05 mg. Further, in the data set on Rattus norvegicus [11], the “inhibition (INH)” value is given as 100%.

As for `CC(C)C[C@H](NC(=O)[C@@H](Cc1c[nH]c2ccccc12)NC(=O)[C@H](Cc1ccc(O)cc1)NC(=O)[C@H](CO)NC(=O)[C@H](Cc1c[nH]c2ccccc12)NC(=O)[C@H](COCc1ccccc1)NC(=O)OC(C)(C)C)C(=O)N[C@@H](CCCNC(=N)N)C(=O)N1CCC[C@H]1C(=O)NCC(N)=O`, the inhibition was found to be 64% in data set [12] and 71% in data set [13]. In addition, the ED50 in data set [2] is 1.3 molar ratio and 2 molar ratio.

With `CC(C)C[C@H](NC(=O)[C@@H](Cc1ccccc1)NC(=O)[C@H](Cc1ccc(O)cc1)NC(=O)[C@H](CO)NC(=O)[C@H](Cc1c[nH]c2ccccc12)NC(=O)[C@@H](Cc1ccccc1)NC(=O)[C@@H]1CCC(=O)N1)C(=O)N[C@@H](CCCNC(=N)N)C(=O)N1CCC[C@H]1C(=O)NCC(N)=O.Cl`, the inhibition in [14] worked out at 98%. Besides, the ED50 with Rattus norvegicus [5] was 0.1 mg; in data set [2], 76 molar ratio. Besides, the “inhibition (INH)” value in the data set on Rattus norvegicus [15] is reported as 100%.

With `CCNC(=O)[C@@H]1CCCN1C(=O)[C@H](CCCNC(=N)N)NC(=O)[C@H](CC(C)C)NC(=O)[C@H](NC(=O)[C@H](Cc1ccc(O)cc1)NC(=O)[C@H](CO)NC(=O)[C@H](Cc1c[nH]c2ccccc12)NC(=O)[C@H](CCC(N)=O)NC(=O)OCc1ccccc1)[C@@H](O)c1ccccc1`, the inhibition in data set [16] was 82%; in [17] it was 77%.

For `CC(C)C[C@H](NC(=O)[C@@H](Cc1c[nH]c2ccccc12)NC(=O)[C@H](Cc1ccc(O)cc1)NC(=O)[C@H](CO)NC(=O)[C@H](Cc1c[nH]c2ccccc12)NC(=O)[C@H](COCc1ccccc1)NC(=O)OC(C)(C)C)C(=O)N[C@@H](CCCNC(=N)N)C(=O)N1CCC[C@H]1C(=O)NCC(N)=O.Cl`, the ED50 with Rattus norvegicus [5] is recorded as 0.05 mg. In addition, in [10], the concentration in solution (solubility) came to 1000 µg/mL. In the data set on Rattus norvegicus [11] (in the assay text read “at 1 mg” for “at 0.1 mg”), the “inhibition (INH)” value turned out to be 100%.
